Test [1] can be described thus: Cell cycle arrest in human PC3 cells assessed as S phase accumulation at 6 uM after 12 hrs by propidium iodide staining based flow cytometry (reference value: 31.7%). In kind it is functional. The note with it: PC-3. The essentials:
(§1)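 PC-3 cells were grown overnight in dishes to about 70% confluence, then exposed to three compound concentrations. Cells were trypsinized, washed in PBS, fixed overnight in 75% ice-cold ethanol, RNase-treated at 37 °C for 30 min, and stained with propidium iodide. Phase percentages (sub-G1, G0/G1, S, G2/M) were read by flow cytometry against untreated cells.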

The nature of test [2]: Cell cycle arrest in human PC3 cells assessed as G2/M phase accumulation after 48 hrs by propidium iodide staining based flow cytometry. The class given is functional. To be noted: PC-3. Put shortly: as §1
On the technique in general: Flow cytometry measures light scatter and fluorescence of single cells or particles in a stream.

A short description of test [3]: Cell cycle arrest in human PC3 cells assessed as G2/M phase accumulation at 12 uM after 12 hrs by propidium iodide staining based flow cytometry (reference value: 15.81%). The class given is functional. To be noted: PC-3. Put shortly: as §1
Test [4] is described as follows: Cell cycle arrest in human PC3 cells assessed as S phase accumulation at 12 uM after 12 hrs by propidium iodide staining based flow cytometry (reference value: 31.7%). In kind it is functional. To be noted: PC-3. The essentials:
as §1

Test [5] is described as follows: Cytotoxicity against human HepG2 cells assessed as growth inhibition after 48 hrs by MTT assay. The note with it: HepG2, 48 h. The class given is functional, cell-based. Put shortly:
(§2)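 Cells were kept in DMEM with 10% FBS and seeded at 5000 cells/well, then attached for 24 h at 37 °C. Compounds came from 20 mM DMSO stocks, serially diluted in medium, with 0.1% DMSO as vehicle control. After 48 h at 37 °C, MTT (5 mg/mL) was added for 4 h, formazan dissolved in DMSO and A570 read. IC50 was fitted from % inhibition versus control, mean of three independent experiments.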

Test [6] in a line: Cytotoxicity against human PC3 cells assessed as growth inhibition after 48 hrs by MTT assay. In kind it is functional, cell-based. To be noted: PC-3, 48 h. The essentials: as §2
In general terms: Tetrazolium dyes change colour on reduction, which living cells bring about.

Test [7] is filed under the species Sus scrofa. Kind of test: Inhibition of porcine brain tubulin polymerization at 10 uM in presence of GTP by spectrophotometric method relative to control. The essentials: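 Tubulin was purified from pig brain microtubule protein by three temperature-driven assembly/disassembly cycles, then phosphocellulose chromatography. Polymerization ran in PEM buffer (100 mM PIPES, 1 mM MgCl2, 1 mM EGTA) with 1 mM GTP and 5% glycerol at 37 °C, followed by light scattering at 340 nm. Percent inhibition came from plateau absorbance, with a DMSO negative control and a CA-4 reference run the same day.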

The nature of test [8]: Cell cycle arrest in human PC3 cells assessed as subG1 phase accumulation at 6 uM after 12 hrs by propidium iodide staining based flow cytometry (reference value: 0.29%). In kind it is functional. The note with it: PC-3. The essentials:
as §1

A short description of test [9]: Cytotoxicity against human HCT116 cells assessed as growth inhibition after 48 hrs by MTT assay. In kind it is functional, cell-based. The note with it: HCT-116, 48 h. The essentials: as §2
Test [10] in a line: Cell cycle arrest in human PC3 cells assessed as G0/G1 phase accumulation at 6 uM after 12 hrs by propidium iodide staining based flow cytometry (reference value: 51.58%). To be noted: PC-3. In kind it is functional. Put shortly: as §1
Test [11] can be described thus: Cytotoxicity against human HT-29 cells assessed as growth inhibition after 48 hrs by MTT assay. In kind it is functional, cell-based. The note with it: HT-29, 48 h. The essentials: as §2
A short description of test [12]: Cell cycle arrest in human PC3 cells assessed as S phase accumulation at 3 uM after 12 hrs by propidium iodide staining based flow cytometry (reference value: 31.7%). In kind it is functional. The note with it: PC-3. The essentials:
as §1

Test [13] is described as follows: Cell cycle arrest in human PC3 cells assessed as G0/G1 phase accumulation at 12 uM after 12 hrs by propidium iodide staining based flow cytometry (reference value: 51.58%). The class given is functional. The note with it: PC-3. The essentials: as §1
Test [14] in a line: Cell cycle arrest in human PC3 cells assessed as subG1 phase accumulation at 3 uM after 12 hrs by propidium iodide staining based flow cytometry (reference value: 0.29%). The note with it: PC-3. In kind it is functional. The essentials:
as §1

A short description of test [15]: Cell cycle arrest in human PC3 cells assessed as G0/G1 phase accumulation at 3 uM after 12 hrs by propidium iodide staining based flow cytometry (reference value: 51.58%). In kind it is functional. The note with it: PC-3. Put shortly: as §1
Test [16] can be described thus: Cell cycle arrest in human PC3 cells assessed as G2/M phase accumulation at 6 uM after 12 hrs by propidium iodide staining based flow cytometry (reference value: 15.81%). In kind it is functional. To be noted: PC-3. The essentials:
as §1

A short description of test [17]: Cell cycle arrest in human PC3 cells assessed as subG1 phase accumulation at 12 uM after 12 hrs by propidium iodide staining based flow cytometry (reference value: 0.29%). The class given is functional. To be noted: PC-3. Put shortly: as §1
A short description of test [18]: Cell cycle arrest in human PC3 cells assessed as G2/M phase accumulation at 3 uM after 12 hrs by propidium iodide staining based flow cytometry (reference value: 15.81%). In kind it is functional. The note with it: PC-3. Put shortly:
as §1

SMILES strings stand for the structures. pIC50: −log10 of the molar value.

By pIC50 is commonly meant −log10 of the IC50, conventionally taken in molar units. One may read the inhibition as the drop in the measured response relative to a control, in per cent.

As to `COc1ccc(-n2c(SCC(=O)Nc3ccc(Cl)cc3)nnc2-c2cc(OC)c(OC)c(OC)c2)cc1`, the Activity in test [1] is 31.7%; in test [2], “Dose-dependent effect”; in [3], 34.8%; in [4], 27.1%; in [8], 0.62%; in test [10], 46%. Also, the Activity in test [12] came out at 30.8%; in test [13], 37.8%; in [14], 0.43%; in test [15] it was 48%; in test [16], 24.2%; in test [17] it was 0.37%. The Activity in test [18] was 20.1%. Moreover, the pIC50 in test [5] is less than 4.22; in [6], 5.20; in test [9], less than 4.22; in [11], 4.24. Besides, the inhibition in test [7] came to 31%.

(Values after ChEMBL document CHEMBL3877296, “Design, synthesis, and biological evaluation of novel alkylsulfanyl-1,2,4-triazoles as cis-restricted combretastatin A-4 analogues” (Eur J Med Chem, 2017).)
